ASAP1 GAP inh: inhibitors of human ASAP1 ArfGAP activity. Q9ULH1. ASAP1-stimulated ARF1 GTP hydrolysis, GDP FP detection. inhibition, % at 16.5 µM. 360,000 compounds, 0.19% hits. AID 624377; in the data active means inhibition above about 25%
Cardio protect: modulators protecting cardiomyocytes from myocardial damage; H9c2 cardiomyocytes, H2O2 injury protection, ATPLite, 2 h; protection from H2O2 cell death, % at 20 µM; 360,000 compounds, 0.63% hits; AID 588492;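 active means compounds giving at least 50% protection of heart cells from peroxide-induced death in the single-dose screen, raw or plate-pattern-corrected value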
Neddylation inh: inhibitors of human cullin neddylation | P61081+Q13564 | TR-FRET cullin neddylation, biochemical | inhibition, % at 25 µM | 360,000 compounds, 0.58% hits | AID 651699; in the data active means inhibition above about 36%
ARFGAP1 inh: inhibitors of rat ARFGAP1; Arfgap1-stimulated ARF1 GTP hydrolysis, GDP FP detection; inhibition, % at 16.5 µM; 360,000 compounds, 0.26% hits; AID 651572;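 active means inhibition above a per-plate limit, mean inhibition of low control wells plus 3 SD, cut at about 25% in these data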
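System: truncated rat Arfgap1 GAP domain / Medium: HEPES-based buffer, pH 7.5 / Also added: N-terminally truncated human ARF1-GTP substrate / Incubation: enzyme reaction 120 min at 25 °C after 20 min preincubation / Measured by: FP of antibody-bound GDP Alexa 633 tracer, ex 620/em 688 nm / Replicates: singlicate, each compound tested once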
ARFGAP1 confirm: confirmation of rat ARFGAP1 inhibitors | inhibition, % at 16.5 µM | ARFGAP1-stimulated ARF1 GTP hydrolysis, GDP tracer FP | shares compounds with ARFGAP1 inh | AID 651608 | 890 compounds, 30% hits;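 active means average inhibition over triplicates above the hit cutoff set in the earlier primary screen, cut at about 25% in these data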
Of the large screens only hits and unclear results are named; the others gave an inactive call (follow-up assays come after a bar, where shown). In the library only some 1.6% were active in any assay of this set; here they are far more common.

Nc1ccn(C(C=O)CC(C=O)CO)c(=O)n1 (stereo not drawn)	none
COc1ccc(NC(=O)c2c3c(nc4ccccc24)CCN(Cc2ccccc2)C3)c(OC)c1	ARFGAP1 inh 25 | ARFGAP1 confirm inactive
CNc1cncc(-c2ccc(OC)c(OC)c2)n1	none
CCC(C(=O)NCc1ccc(F)cc1)N(Cc1ccco1)C(=O)c1snc(C(N)=O)c1N (stereo not drawn)	none
CCN(CC)C(=O)C1=C(C)N(Cc2ccccc2)C(=O)C(CC(=O)NC2CCCC2)C1 (stereo not drawn)	none
OC(CNCCC1C=Nc2ccccc21)Cn1c2ccc(Cl)cc2c2cc(Cl)ccc21 (stereo not drawn)	ARFGAP1 inh 28.0 | ARFGAP1 confirm 42.2
COc1cccc(C(Nc2ccccc2)c2ccc3ccc(C)nc3c2O)c1 (stereo not drawn)	none (no result: Cardio protect)
Cc1[nH]nc2c1C(c1cccc(C(F)(F)F)c1)NC2=O (stereo not drawn)	none (no result: Cardio protect, Neddylation inh)
C[C@H](NC(=O)c1nc[nH]c1C(=O)NC(c1ccccc1)c1ccccc1)C(=O)OC(C)(C)C	none
COC(=O)c1cc2c(c3c4cc(C)ccc4n(S(=O)(=O)c4ccc(OC)cc4)c13)C(=O)N(Cc1ccccc1OC)C2	none (no result: Cardio protect, Neddylation inh)
Cc1ccc(-c2cc(-c3ccccc3[N+](=O)[O-])[nH]n2)c(O)c1	ARFGAP1 inh 40.6 | ARFGAP1 confirm inactive
c1ccc2c(N3CCCCC3)ncnc2c1	ARFGAP1 inh 27.0 | ARFGAP1 confirm inactive
COc1cc(C(=O)OC(C)CN2C(C)CCCC2C)cc(OC)c1OC (stereo not drawn)	ARFGAP1 inh 32.1 | ARFGAP1 confirm inactive
CCc1cc(C(=O)NNC(=O)CCl)sc1C	ARFGAP1 inh 25 | ARFGAP1 confirm inactive
CC(C)C[C@H](NC(=O)c1ccccc1)C(=O)N1CCC[C@H]1C(=O)NCc1ccccc1	none (no result: Cardio protect, Neddylation inh)
CCn1c(=N)c(S(=O)(=O)c2ccc(C)cc2)cc2c(=O)n3ccccc3nc21	none (no result: Cardio protect, Neddylation inh)
COc1ccccc1-n1c(Cc2cccc3ccccc23)nnc1SCC(=O)O	none (no result: Cardio protect, Neddylation inh)
CCOC(=O)Cc1csc(N/C(=N/S(=O)(=O)c2ccc(F)cc2F)c2ccccc2)n1	ARFGAP1 inh active | ARFGAP1 confirm inactive
COc1ccc(C(=O)N2CCC(C)(C(=O)O)C2)c(OC)c1 (stereo not drawn)	ARFGAP1 inh 26 | ARFGAP1 confirm inactive
C[C@H](CO)N1C[C@H](C)[C@H](CN(C)C(=O)Nc2cccc(F)c2)Oc2cc(C#CC3(O)CCCC3)ccc2S1(=O)=O	ARFGAP1 inh 28.8 | ARFGAP1 confirm inactive
CC(C)N1CCN(Cc2ccc(-c3ccccc3Cl)o2)CC1CCO (stereo not drawn)	ARFGAP1 inh 29.1 | ARFGAP1 confirm inactive
Nc1[nH]c(C(=O)c2ccccc2)c(-c2ccccc2C(F)(F)F)c1C(=O)NCCc1c[nH]c2ccccc12	ARFGAP1 inh 24.6 (no result: Cardio protect) | ARFGAP1 confirm inactive
O=C(NNC(=O)c1cccc(S(=O)(=O)N2CCN(c3ccccc3)CC2)c1)c1ccc(Cl)cc1	ARFGAP1 inh 24.8 | ARFGAP1 confirm inactive
COc1ccccc1NS(=O)(=O)c1cc(NC(=O)c2cc(=O)[nH]c3ccccc23)ccc1N1CCOCC1	ARFGAP1 inh 28.0 | ARFGAP1 confirm inactive
COc1cc2c(c(OC)c1OC)[C@@]1(c3ccccc3)CCCCC[C@H]1[C@@H]2NC(=O)C(F)(F)F	none (no result: Cardio protect, Neddylation inh)
CC(=O)N1CCN(S(=O)(=O)c2ccc(C)cc2)C1C (stereo not drawn)	ARFGAP1 inh 29.9 | ARFGAP1 confirm inactive
Cc1onc(-c2ccccc2Cl)c1C(=O)N1CCCC1	none
CCOC(=O)c1sc(Nc2ccccc2)nc1C	none
O=c1[nH]c2cc3c(cc2cc1CN(Cc1cccnc1)C(=S)NCc1ccco1)OCO3	none
COC(=O)[C@]12C[C@H](CC(=O)NCCCN3CCCC3=O)C(=O)N(Cc3ccccc3)C1=C[C@H](C1CCCC1)O[C@@H]2C	none (no result: Cardio protect, Neddylation inh)
O=C(/C=C/c1ccccc1Cl)Nc1ccc2c(c1)C(=O)NC2=O	none (not shown: Neddylation inh)
COc1ccc(-c2cc(C#N)nc(N3CCN(C)CC3)n2)cc1	none
CC(C)CN(C(=O)CSc1nnc(-c2cccs2)n1C1CC1)C1CCS(=O)(=O)C1 (stereo not drawn)	ARFGAP1 inh 27.0 | ARFGAP1 confirm inactive
COC(=O)C1=C(C)N(Cc2ccccc2C(F)(F)F)C(=NCc2cc(OC)c(OC)c(OC)c2)NC1c1ccccc1 (stereo not drawn)	none (no result: Cardio protect, Neddylation inh)
COc1ccc2c(c1)C(NC(=O)C(F)(F)F)CC21CCCCC1 (stereo not drawn)	none (no result: Cardio protect, Neddylation inh)
COc1ccc(-c2csc(NC(=O)[C@H](C)N3C(=O)C4CC=CCC4C3=O)n2)cc1OC (stereo partly drawn)	none
Cc1ccc(NC(=O)C(C)N=C2NS(=O)(=O)c3ccccc32)cc1F (stereo not drawn)	ARFGAP1 inh 37.6 | ARFGAP1 confirm inactive
C[C@@H](CO)NC(=O)c1[nH]cnc1C(=O)Nc1ccccc1	none (no result: Cardio protect, Neddylation inh)
CCCCOCCOC(=O)C1OC1(C)c1ccccc1 (stereo not drawn)	none
O=c1[nH][nH]cc1C=Nc1ccc(Cl)cc1	ARFGAP1 inh 36.0 | ARFGAP1 confirm inactive

Screening data: PubChem BioAssay, several laboratories
